Source: PubChem (several laboratories)
The list is not random: actives were taken first. Their share in the collection is about 4.9%.
NF-kB neuron act: activators of NF-kB expression in neurons, primary screen, cell-based, HTS. human neuronal cells, NF-kB reporter expression; active compounds read high. fold change at 12.5 µM. 190,000 compounds, 1.6% hits. AID 1239, 2008; in the data active = fold change above about 3.3
STAT3 act: IL-6 driven STAT3 reporter potentiators, primary screen, U3A cells, luciferase, luminescence, MLSCN library; IL-6 STAT3-luciferase reporter; 100% = signal with IL-6 EC80 alone; activation (% of control), % at 5.6 µM; 190,000 compounds, 0.91% hits; AID 871, 2007;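 active = activation above the screen-wide mean of compound activation plus 3 SD, cut at about 130% in these data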;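 note: 0% = background luminescence of wells with medium and substrate only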
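system = STAT3-luciferase reporter U3A cells | reagent = IL-6 stimulus at 33 ng/mL final | timing = 1 h compound pre-exposure, 6 h IL-6 stimulation, 37 °C | measured by = luminescence | evaluation = % activation versus median of IL-6-stimulated wells | control set = IL-6-only wells as 100% reference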
APP 5'UTR act: activators of APP 5'UTR luciferase reporter, primary screen, SH-SY5Y cells; activation, % at 2 µM; 190,000 compounds, 1% hits; SH-SY5Y APP 5'UTR luciferase reporter, luminescence; zero percent = DMSO vehicle wells; AID 1276, 2008;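 active = activation above a set limit, based on mean plus 3 SD of controls, cut at about 140% in these data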
STAT1 act: STAT1 signaling activators, primary screen, cell-based, HTS, luciferase reporter; AID 932, 2007; 200,000 compounds, 2.6% hits; activation (% of control), % at 5.5 µM; NIH 3T3 STAT1-luciferase reporter, IFN-gamma, luminescence; 100% = IFN-gamma alone, no compound;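 active = activation above the screen-wide mean activation plus 3 SD, cut at about 130% in these data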;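 note: raw ratio to IFN-gamma control signal so 100% means no change and 0% no light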
STAT1 inh: STAT1 signaling inhibitors, primary screen, cell-based, HTS, luciferase reporter | NIH 3T3 STAT1-luciferase reporter, IFN-gamma, luminescence | inhibition, % at 5.5 µM | 200,000 compounds, 0.35% hits | AID 920, 2007;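 active = inhibition above a set limit, the mean inhibition across all tested compounds plus 3 SD, cut at about 34% in these data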;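 note: 0% = IFN-gamma with DMSO and 100% = IFN-gamma with 300 µM nifuroxazide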
STAT3 inh-1: IL-6 driven STAT3 reporter inhibitors, primary screen, U3A cells, luciferase, luminescence, MLSCN library | IL-6 STAT3-luciferase reporter; host cell line lacks STAT1 | 190,000 compounds, 0.89% hits | AID 862, 2007 | inhibition, % at 5.5 µM;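 active = inhibition above the mean inhibition across all screened compounds plus 3 SD, cut at about 44% in these data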;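 note: 0% = DMSO only wells and 100% = 100 µM nifuroxazide control wells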
STAT3 inh-2: STAT3 reporter inhibitors, retest of hits, confirmation, U3A cells, luciferase, luminescence; shares compounds with STAT3 inh-1; IL-6 STAT3 luciferase reporter; cell line lacks STAT1; inhibition, % at 5.7 µM; 1,200 compounds, 45% hits; AID 1265, 2008;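 active = inhibition above the hit cutoff computed for the primary STAT3 screen, cut at about 44% in these data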;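 note: 0% = IL-6 plus DMSO and 100% = IL-6 plus nifuroxazide control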
NFkB inh STAT3ct: NF-kB reporter inhibitors in human cells, confirmation, counter-screen for STAT3 inhibitor project, cell-based, HEK293T, luciferase, TNF-alpha stimulus | shares compounds with STAT3 inh-1 | TNF-alpha induced | inhibition, % at 5.7 µM | 1,200 compounds, 36% hits;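 active = inhibition above the mean of solvent-only control wells plus 3 SD, cutoff set per campaign, cut at about 13% in these data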;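 note: 0% = TNF-alpha with DMSO and 100% = TNF-alpha with MG high control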
STAT1 inh 2: STAT1 reporter inhibitors, IFN-gamma induced, confirmation, counter-screen for STAT3 inhibitor project, cell-based, NIH 3T3, luciferase luminescence | NIH 3T3 STAT1-luciferase reporter | shares compounds with STAT3 inh-1 | 1,200 compounds, 27% hits | AID 1317, 2008 | inhibition, % at 5.7 µM;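 active = inhibition above the mean plus 3 SD of solvent-only control wells, limit set per screening run, cut at about 16% in these data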;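 note: 0% = DMSO with IFN-gamma and 100% = nifuroxazide control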
* = called active by the depositor; . = no result shown.

SMILES	NF-kB neuron act	STAT3 act	APP 5'UTR act	STAT1 act	STAT1 inh	STAT3 inh-1	STAT3 inh-2	NFkB inh STAT3ct	STAT1 inh 2
Cc1cccc(NC(=O)/C(C#N)=C\c2cc(C)n(-c3ccc(C(=O)O)cc3)c2C)c1	1.35	82.3	30.2	103.0	-3.0	27.8	.	.	.
O=C(NCCc1cnn(-c2ccccc2)c1)c1cc(COc2c(F)cccc2F)on1	1.6	103.0	17.5	112.0	-15.0	-1.2	.	.	.
Nc1ccc(Sc2cnn(-c3ccccc3)c(=O)c2Cl)cc1	1.13	113.0	-2.9	96.7	3.6	-8.4	.	.	.
CN(C)c1ccnc(N(Cc2ccccc2)Cc2ccccc2)c1C#N	1.17	114.6	10.4	99.6	0.4	-8.8	.	.	.
Cc1nn(C(=O)c2ccc3c(c2)OCO3)c(N)c1-c1ccccc1	1.64	99.5	11.7	124.2	-27.0	5.8	.	.	.
CCc1cc(=O)[nH]c(SCc2ccc(C)cc2)n1	1.13	101.7	22.7	92.6	6.5	4.8	.	.	.
O=C(Nc1c(F)cccc1F)c1cnc(N2CCN(c3ccccn3)CC2)c2ccccc12	0.31	98.3	-8.0	106.1	-6.6	7.8	.	.	.
c1ccc(-c2ncc(-c3ccn[nH]3)s2)cc1	7.31*	65.3	230.5*	120.5	-22.4	46.2*	1.9	-23.8	-112.1
CCN(CC)c1ccc2cc(NC(=O)CCC(=O)O)c(=O)oc2c1	0.32	45.0	-52.1	77.0	25.7	70.0*	64.7*	29.2*	28.2*
CC1CCC2C(=O)N(c3ccccc3OC(=O)c3ccccc3)C(=O)C2C1 (configuration not stated)	1.21	65.5	8.1	95.5	5.0	43.9*	45.0*	1.6	3.2
COc1ccc(-c2ccc3ccccc3n2)cc1	10.2*	54.9	206.3*	78.1	23.2	55.0*	17.8	-22.8	-107.3
O=C(C1CCC1)N1CCc2cc(S(=O)(=O)Nc3ccc4c(c3)OCCO4)ccc21	1.01	49.2	-12.8	79.8	22.3	65.3*	50.4*	7.6	20.6*
CCOc1ccc(S(=O)(=O)NCc2ccncc2)cc1	0.56	26.8	-12.9	73.8	28.4	88.5*	81.6*	33.7*	23.5*
N#Cc1ccc(C(=O)Nc2ccc([N+](=O)[O-])cc2)c(F)c1	1.31	84.1	1.3	117.8	-21.1	22.6	.	.	.
Cc1ccc(CSc2nc3ncccc3[nH]2)cc1	3.17	60.6	134.8	107.1	-7.8	48.4*	9.2	-15.4	-34.3
O=[N+]([O-])c1ccc(O)c(C=Nc2ccc3c(c2)OCCO3)c1	0.94	63.6	-7.2	110.9	-12.2	44.5*	-21.2	-16.5	-41.0
CCc1nn2cc(-c3ccccc3)nc2s1	5.02*	26.2	152.8*	70.2	30.9	91.3*	69.2*	37.8*	15.3
CCn1c(C)nc2cc(C(=O)NNS(=O)(=O)c3ccccc3F)ccc21	1.49	102.8	4.5	110.4	-11.6	0.0	.	.	.
Cc1cc(NC(=O)CSc2nc(-c3cccs3)cc(C(F)(F)F)n2)no1	1.6	100.1	-1.6	100.0	0.0	3.6	.	.	.
CCOc1ccc(NC(=O)c2cnsn2)cc1	3.54*	59.7	152.8*	122.0	-23.9	48.7*	14.3	-26.1	-46.1
O=C(c1cc2sccc2n1Cc1ccc(F)cc1)N1CCN(c2nc3ccccc3s2)CC1	0.75	62.1	-2.4	88.7	22.0	46.6*	36.4	8.4	16.9*
CCc1c(C)[nH]n(-c2nc(-c3ccccc3)cs2)c1=O	1.4	94.2	33.9	106.8	-7.0	12.4	.	.	.
CCOC(=O)c1ccc2nc(C)c3c(c2c1)OC(C)C3 (configuration not stated)	0.9	81.0	1.5	98.7	1.4	25.2	.	.	.
